Results: ChEMBL document CHEMBL1122737, “5-[(Aminoalkyl)amino]-substituted anthra[1,9-cd]pyrazol-6(2H)-ones as novel anticancer agents. Synthesis and biological evaluation” (1984)

Assays:
P388 [1] = test: Evaluated in vivo for the antitumor activity against P388 leukemia cells at a dose of 50 mg/kg (single injection) and 100 mg/kg (Total ); assay type: functional, Mus musculus
In short: (§1)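 Murine P388 leukemia, drug given ip on a q04d × 02 schedule (a slightly modified NCI protocol). Dose is listed per injection and as a total. Read-out is % T/C survival. Mice alive at 30 days count as cured and are left out of % T/C. Cured/tested counts are reported.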

P388 [2] = test: in vivo for the antitumor activity against P388 leukemia cells at a dose of 100 mg/kg (single injection) and 200 mg/kg (Total); assay type: functional, Mus musculus; in short: as §1
L1210 = test: Antitumor activity against L1210 lymphocytic cells in vitro; assay type: functional; conditions: Mus musculus, read-out: ID50 (the source's name)
[3] = In vivo antitumor activity at a single dose of 12.5 mg/kg & 37.5 mg/kg total against mammary adenocarcinoma 16C to assess tumor growth delay (T-C); assay type: functional, Mus musculus
In short: (§2)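 Mammary adenocarcinoma 16C is implanted sc in mice on day 0. Treatment is iv on days 1, 5 and 9, with dose per injection and total. Tumors are measured in two dimensions three times weekly to give growth delay (T − C, days) and gross log kill. Cured mice are excluded from these calculations.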

[4] = In vivo antitumor activity at a single dose of 6.5 mg/kg & 18.8 mg/kg total against mammary adenocarcinoma 16C to assess tumor growth delay (T-C); assay type: functional, Mus musculus; in short: as §2
[5] = In vivo antitumor activity at a single dose of 12.5 mg/kg & 37.5 mg/kg total against mammary adenocarcinoma 16C; assay type: functional, Mus musculus
In short: (§3)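 Mice were inoculated sc with mammary adenocarcinoma 16C on day 0 and given the agent (as the dihydrochloride salt) iv on days 1, 5 and 9. Tumors were measured in two dimensions three times weekly. Tumor growth delay (T − C, days) and gross log kill were derived, with cured mice excluded from these calculations.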

[6] = In vivo antitumor activity at a single dose of 6.5 mg/kg & 18.8 mg/kg total against mammary adenocarcinoma 16C; assay type: functional, Mus musculus; in short: as §3
P388 [7] = test: In vivo antitumor activity against P388 leukemia cells at a dose of 12.5 mg/kg (single injection) and 25 mg/kg (Total ); assay type: functional, Mus musculus; in short: as §1
P388 [8] = test: In vivo antitumor activity against P388 leukemia cells at a dose of 25 mg/kg as a single injection and 50 mg/kg as a total; assay type: functional, Mus musculus; in short: as §1
[9] = Compound was evaluated in vivo for the antitumor activity at a dose of 1.25 mg/kg & 3.75 mg/kg against mammary adenocarcinoma 16C to assess tumor growth delay (T-C).; assay type: functional, Mus musculus; in short: as §2
[10] = Compound was evaluated in vivo for the antitumor activity at a dose of 2.5 mg/kg & 7.5 mg/kg against mammary adenocarcinoma 16C to assess tumor growth delay (T-C); assay type: functional, Mus musculus; in short: as §2
P388 [11] = test: In vivo antitumor activity against P388 leukemia cells at a dose of 0.75 mg/kg as a single injection and 1.5 mg/kg as a total; assay type: functional, Mus musculus; in short: as §1
P388 [12] = test: In vivo antitumor activity against P388 leukemia cells at a dose of 1.5 mg/kg as a single injection and 3 mg/kg as a total; assay type: functional, Mus musculus; in short: as §1
[13] = In vivo antitumor activity at a single dose of 2.5 mg/kg & 7.5 mg/kg total against mammary adenocarcinoma 16C
[14] = In vivo antitumor activity at a single dose of 1.25 mg/kg & 3.75 mg/kg total against mammary adenocarcinoma 16C

**Q.** What does the source list for `O=C1c2cccc(O)c2-c2nn(CCNCCO)c3ccc(NCCNCCO)c1c23`?
**A.** T/C (P388 [1]): 172%; T/C (P388 [2]): 221%

**Q.** Which results are given for `O=C1c2c(O)cccc2-c2nn(CCNCCO)c3ccc(NCCNCCO)c1c23` [LOSOXANTRONE]?
**A.** IC50 (L1210): 5.13 nM; T-C [3]: 11.4 days; T-C [4]: 7 days; Gross log kill [5]: 3.1; Gross log kill [6]: 1.9; T/C (P388 [7]): 219%; T/C (P388 [8]): 248%

**Q.** With `O=C1c2c(O)ccc(O)c2C(=O)c2c(NCCNCCO)ccc(NCCNCCO)c21` [MITOXANTRONE] as the compound, how does the T-C [9] read?
**A.** The T-C was 3 days.

**Q.** And the T-C [10]?
**A.** The T-C was 4.1 days.

**Q.** What about the T/C (P388 [11]) of the same compound?
**A.** The T/C was 231%.

**Q.** What about the T/C (P388 [12]) of the same compound?
**A.** Its T/C is 278%.

**Q.** And the Gross kill [13]?
**A.** The Gross kill was 1.1.

**Q.** And the Gross kill [14]?
**A.** Its Gross kill is 0.8.
